Activity and IC50 data for two compounds are collected here from ChEMBL document CHEMBL1148187, “Modified taxols, 9. Synthesis and biological evaluation of 7-substituted photoaffinity analogues of taxol” (J Nat Prod, 1993).

For experiment [1], the species on record is Bos taurus. The experiment can be described thus: Induction of bovine brain tubulin polymerization at 40 uM by turbidimetry in presence of 4-morpholine-ethanesulfonate. The essentials: (§1)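 Low ionic strength turbidimetry at 350 or 420 nm: 10 μM purified bovine brain tubulin in 0.1 M 4-morpholine-ethanesulfonate (pH 6.9), 0.5 mM MgCl2, 100 μM GTP, 4% DMSO. Baseline at 0°, then temperature stepped to 15° and 37°.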

Experiment [2] is described as follows: Inhibition of bovine brain tubulin depolymerization after 20 mins by turbidimetry. Set-up: species or system Bos taurus. The essentials: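 Purified bovine brain tubulin 10 μM (1.0 mg/ml) in 1.0 M monosodium glutamate (pH 6.6), 50 μM GTP, 4% DMSO, with varying analogue concentrations. Temperature jump 0 to 37°, held about 20 min, then reverse jump to 0°. Maximum depolymerization rate read as fall in A350 or A420. IC50 interpolated; at least three independent determinations.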

Experiment [3] is filed under the species Bos taurus. The experiment can be described thus: Induction of bovine brain tubulin polymerization at 10 uM by turbidimetry at 37 degC in presence of 4-morpholine-ethanesulfonate. The essentials:
as §1

The species entered for experiment [4] is Bos taurus. Briefly: Induction of bovine brain tubulin polymerization at 10 uM by turbidimetry at 15 degC in presence of 4-morpholine-ethanesulfonate. The essentials:
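Purified bovine brain tubulin at 10 μM (1.0 mg/ml) in 0.1 M 4-morpholine-ethanesulfonate (pH 6.9) with 0.5 mM MgCl2, 100 μM GTP, 4% (v/v) DMSO, and agent at 10 μM. Baseline was read at 0°, the controller was then set to 15°, and later temperature steps followed. Polymerization was followed by turbidity at 350 or 420 nm.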

Experiment [5] is filed under the species Bos taurus. The experiment can be described thus: Induction of bovine brain tubulin depolymerization at 10 uM by turbidimetry in presence of glutamate. The procedure, abridged: (§2)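 Turbidimetry at 350 or 420 nm of 10 μM purified bovine brain tubulin in 1.0 M monosodium glutamate (pH 6.6), 50 μM GTP, 4% DMSO. Baseline at 0°, then stepped temperatures: 15°, 37°, then down to 10° and 0° to follow depolymerization.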

The species entered for experiment [6] is Bos taurus. Briefly: Induction of bovine brain tubulin polymerization at 10 uM at 0 degC by turbidimetry at lower temperature in presence of glutamate. The conditions noted are these: in the assay text read “at 15 degC” for “at 0 degC”. The essentials:
as §2

Active and inactive are the calls of the source. No cut-off for these calls is given here.

The IC50 is the concentration that inhibits the measured activity by half. A high value points to a need for much substance.

Turning to `CC(=O)O[C@H]1C(=O)[C@]2(C)[C@@H](OC(=O)c3ccccc3)C[C@H]3OC[C@@]3(OC(C)=O)[C@H]2[C@H](OC(=O)c2ccccc2)[C@]2(O)C[C@H](OC(=O)[C@H](O)[C@@H](NC(=O)c3ccccc3)c3ccccc3)C(C)=C1C2(C)C` [PACLITAXEL C7 BENZOIC ACID ESTER], the result in experiment [1] was inactive. The same compound had a half-maximal inhibitory concentration (IC50) in experiment [2] of 650 nM.

For `CC(=O)O[C@H]1C(=O)[C@@]2(C)[C@H]([C@H](OC(=O)c3ccccc3)[C@]3(O)C[C@H](OC(=O)[C@H](O)[C@@H](NC(=O)c4ccccc4)c4ccccc4)C(C)=C1C3(C)C)[C@]1(OC(C)=O)CO[C@@H]1C[C@@H]2O` [PACLITAXEL], the result in experiment [3] and in experiment [6] was Active. Moreover, half-maximal inhibition in experiment [2] (IC50) required 420 nM. Also, the outcome in experiment [4] was inactive. Further, in experiment [5], the Activity is less than 50%.
